Measured values from ChEMBL document CHEMBL1131060, “Salicylhydrazine-containing inhibitors of HIV-1 integrase: implication for a selective chelation in the integrase active site” (J Med Chem, 1998).

What was measured:
[1] = system: CCRF-CEM; test: Effective concentration was evaluated on HIV-1 infected CEM cells.; type: functional, cell-based; settings: Homo sapiens
In short: (§1)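 CEM T4 lymphocytes, exponentially growing, 5000 cells/well, infected with thawed HIV-1 stock at m.o.i. ~0.1. Compounds dissolved in DMSO, diluted 1:100 in medium, final 1:200. Uninfected drug-treated cells served as toxicity control. Incubation 6 days at 37 °C, 5% CO2. Viability read by XTT formazan absorbance, with microscopic confirmation of protection.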

[2] = system: CCRF-CEM; test: Tested for HIV-1 replication in CEM cells.; type: functional, cell-based; settings: Homo sapiens; in short: as §1
[3] = biological target: T1, Human immunodeficiency virus type 1 integrase (Human immunodeficiency virus 1, UniProt Q7ZJM1); test: Inhibition of HIV-1 integrase enzyme at 3`- processing stage of DNA integration
T1 sequence (Q7ZJM1 whole entry): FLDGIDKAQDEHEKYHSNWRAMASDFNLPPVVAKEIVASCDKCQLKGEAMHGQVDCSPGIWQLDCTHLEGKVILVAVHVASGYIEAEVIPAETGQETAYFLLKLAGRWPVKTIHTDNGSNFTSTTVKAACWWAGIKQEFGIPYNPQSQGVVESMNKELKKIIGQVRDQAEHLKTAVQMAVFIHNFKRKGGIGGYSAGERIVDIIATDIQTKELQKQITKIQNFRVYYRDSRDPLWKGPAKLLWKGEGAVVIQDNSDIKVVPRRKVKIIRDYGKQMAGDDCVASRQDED

[4] = biological target: T1, Human immunodeficiency virus type 1 integrase; test: Inhibitory concentration as 50% inhibition of HIV-1 integrase enzyme at strand transfer stage of DNA integration.
[5] = system: CCRF-CEM; test: Effective concentration was evaluated on HIV-1 infected CEM cells. (NR-not reached due to cytotoxicity.); type: functional, cell-based; in short: as §1
[6] = biological target: T1, Human immunodeficiency virus type 1 integrase; test: Inhibitory concentration was evaluated as 50% inhibition of HIV-1 integrase enzyme at 3`- processing stage of DNA integration in experiment I
[7] = biological target: T1, Human immunodeficiency virus type 1 integrase; test: Inhibitory concentration was evaluated as 50% inhibition of HIV-1 integrase enzyme at strand transfer stage of DNA integration in experiment I
In short: (§2)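 Purified recombinant HIV-1 integrase (200 nM final) preincubated with inhibitor for 30 min at 30 °C in MOPS/HEPES pH 7.2–7.5 buffer containing 7.5 mM MnCl2 and 10% DMSO. 20 nM 5'-32P-labeled 21-mer duplex oligonucleotide (AE117/AE118) added, then 1 h more. Strand transfer products resolved on denaturing 20% polyacrylamide/urea gels and quantified by phosphorimaging. % inhibition plotted against drug concentration to read IC50.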

[8] = biological target: T1, Human immunodeficiency virus type 1 integrase; test: Inhibitory concentration was evaluated as 50% inhibition of HIV-1 integrase enzyme at strand transfer stage of DNA integration in experiment II; in short: as §2
[9] = biological target: T1, Human immunodeficiency virus type 1 integrase; test: Inhibitory concentration was evaluated as 50% inhibition of HIV-1 integrase enzyme at 3`- processing stage of DNA integration in experiment II
[10] = system: CCRF-CEM; test: Effective concentration was evaluated on HIV-1 infected CEM cells; type: functional, cell-based; settings: Homo sapiens; in short: as §1
[11] = system: CCRF-CEM; test: Effective concentration was evaluated on HIV-1 infected CEM cells.(NR-not reached due to cytotoxicity.); type: functional, cell-based, Homo sapiens; in short: as §1

Row | SMILES | IC50 [2] [µM] | IC50 [3] [µM] | IC50 [4] [µM] | EC50 [5] | also measured
1 | CC1=NN(C(=O)c2ccc(Cl)cc2)C(=O)/C1=C/c1ccc(O)cc1 | > 15 | > 293 | > 293 |  | EC50 [1]: > 15 µM
2 | O=C(NN1C(=O)C(Cl)C1c1ccc([N+](=O)[O-])cc1)c1ccccc1O (stereo not drawn) | > 10 |  |  | Not reached | IC50 [6]: 192 µM; IC50 [7]: 155 µM; IC50 [8]: 83 µM; IC50 [9]: 168 µM
3 | O=C(NNC(=O)c1cccc2ccccc12)c1ccccc1F |  | > 100 | > 100 |  | 
4 | O=C(NNC(=O)c1cccc2ccccc12)c1ccccc1Br |  | > 100 | > 100 |  | 
5 | O=C(NNC(=O)c1cccc2ccccc12)c1ccc(Cl)c(Cl)c1 |  | > 100 | > 100 |  | 
6 | O=C(NNC(=O)c1ccc2ccccc2c1)c1ccc(Cl)c(Cl)c1 |  | > 100 | > 100 |  | 
7 | O=C(NNC(=O)c1ccccc1F)c1ccc2ccccc2c1 |  | > 100 | > 100 |  | 
8 | O=C(NN1C(=O)C(Cl)C1c1cccc(O)c1)c1ccccc1O (stereo not drawn) | > 15 |  |  | Not reached | IC50 [6]: 180 µM; IC50 [7]: 236 µM; IC50 [8]: 99 µM; IC50 [9]: 225 µM
9 | COc1cc(/C=C2/C(=O)N(C(=O)c3ccc(Cl)cc3)N=C2C)cc(OC)c1OC | > 17 | > 240 | > 240 |  | EC50 [1]: > 17 µM
10 | O=C(NNC(=O)c1ccccc1Br)c1ccccc1Br |  | > 100 | > 100 |  | 
11 | O=C(NNC(=O)c1ccccc1F)c1ccccc1F |  | > 100 | > 100 |  | 
12 | CC1=NN(C(=O)c2ccc(Cl)cc2)C(=O)/C1=C/c1cccc([N+](=O)[O-])c1 | > 20 | > 270 | > 270 |  | EC50 [10]: > 20 µM
13 | Nc1ccccc1C(=O)NNC(=O)c1ccccc1N | > 200 | > 100 | > 100 |  | EC50 [10]: > 200 µM
14 | CC1=NN(C(=O)c2ccccc2O)C(=O)/C1=C/c1ccccc1O | 0.062 |  | 2.8 | Not reached | 
15 | COc1cc(C(=O)NNC(=O)c2ccc(Cl)c(Cl)c2)cc(OC)c1OC |  | > 100 | > 100 |  | 
16 | COc1ccc(/C=C2/C(=O)N(C(=O)c3ccc(Cl)cc3)N=C2C)cc1OC | > 35 | > 260 | > 260 |  | EC50 [1]: > 35 µM
17 | CC1=NN(C(=O)c2ccc(Cl)cc2)C(=O)/C1=C/c1cccc(O)c1 | > 8 | > 293 | > 293 |  | EC50 [1]: > 8 µM
18 | O=C(NNC(=O)c1ccc(Cl)c(Cl)c1)c1ccccc1 |  | > 100 | > 100 |  | 
19 | COc1ccc(/C=C2/C(=O)N(C(=O)c3ccccc3O)N=C2C)cc1OC | 0.15 |  |  | Not reached | 
20 | O=C(NNC(=O)c1ccc(Cl)cc1Cl)c1ccc2ccccc2c1 |  | > 100 | > 100 |  | 
21 | CCOc1ccccc1C(=O)NNC(=O)c1ccccc1OCC |  | > 100 | > 100 |  | 
22 | CC1=NN(C(=O)c2ccc(Cl)cc2)C(=O)/C1=C/c1ccccc1O | > 21 | > 293 | > 293 |  | EC50 [1]: > 21 µM
23 | CC1=NN(C(=O)c2ccc(Cl)cc2)C(=O)/C1=C/c1ccc(Cl)cc1 | > 10 | > 280 | > 280 |  | EC50 [1]: > 10 µM
24 | O=C(NNC(=O)c1ccccc1O)c1ccccc1O | 0.1 |  |  |  | EC50 [11]: Not reached
25 | O=C(NNC(=O)c1ccc(Cl)c(Cl)c1)c1ccc(Cl)c(Cl)c1 |  | > 100 | > 100 |  | 

Second part, led by results:

Row | IC50 [2] [µM] | IC50 [3] [µM] | IC50 [4] [µM] | SMILES | EC50 [5] | also measured
26 | 0.053 | 0.9 | 0.6 | COc1ccc(/C=C2/C(=O)N(C(=O)c3ccccc3O)N=C2C)cc1 | Not reached | 
27 |  | > 100 | > 100 | O=C(O)c1ccccc1C(=O)NNC(=O)c1ccccc1C(=O)O |  | 
28 |  | > 100 | > 100 | COc1cc(C(=O)NNC(=O)c2ccc(Cl)cc2)cc(OC)c1OC |  | 
29 |  | > 100 | > 100 | O=C(NNC(=O)c1ccc(Br)cc1)c1ccc(Br)cc1 |  | 
30 | 8.2 | 300 | 264 | O=C(NN1C(=O)C(Cl)C1c1ccccc1O)c1ccccc1O (stereo not drawn) | Not reached | 
31 | > 14.8 |  | 94 | O=C(NN1C(=O)C(Cl)C1c1ccccc1Cl)c1ccccc1O (stereo not drawn) | Not reached | IC50 [6]: 241 µM; IC50 [9]: 248 µM
32 | 0.059 | 0.6 | 0.9 | CC1=NN(C(=O)c2ccccc2O)C(=O)/C1=C/c1ccc(O)cc1 | Not reached | 
33 | 4.4 |  | 73.7 | COc1cc(C2C(Cl)C(=O)N2NC(=O)c2ccccc2O)cc(OC)c1OC (stereo not drawn) | Not reached | IC50 [6]: 68.8 µM; IC50 [9]: 75.7 µM
34 | 0.091 | 0.8 | 0.6 | CC1=NN(C(=O)c2ccccc2O)C(=O)/C1=C/c1ccc([N+](=O)[O-])cc1 | Not reached | 
35 | 10.3 | > 300 | 285 | O=C(NN1C(=O)C(Cl)C1c1ccc(O)cc1)c1ccccc1O (stereo not drawn) | Not reached | 
36 | > 74 |  | 125 | O=C(NN1C(=O)C(Cl)C1c1cccc(Cl)c1)c1ccccc1O (stereo not drawn) | Not reached | IC50 [6]: 155 µM; IC50 [9]: 202 µM
37 | > 50 |  | 106 | COc1ccc(C2C(Cl)C(=O)N2NC(=O)c2ccccc2O)cc1OC (stereo not drawn) | Not reached | IC50 [6]: 125 µM; IC50 [9]: 109 µM
38 |  | 127 | 222 | O=C(NN1C(=O)C(Cl)C1c1c(O)ccc2ccccc12)c1ccccc1O (stereo not drawn) |  | 
39 | 0.24 | 2 | 2 | COc1cc(/C=C2/C(=O)N(C(=O)c3ccccc3O)N=C2C)cc(OC)c1OC | Not reached | 
40 | 0.6 | 2.7 | 2 | CC1=NN(C(=O)c2ccccc2O)C(=O)/C1=C/c1ccco1 | Not reached | 
41 | > 27.5 | > 275 | 262 | COc1cc(C2C(Cl)C(=O)N2NC(=O)c2ccccc2O)ccc1O (stereo not drawn) | Not reached | 
42 |  | 0.8 | 0.6 | COc1cc(/C=C2/C(=O)N(C(=O)c3ccccc3O)N=C2C)ccc1O | Not reached | 
43 |  | 0.9 | 7.4 | CC1=NN(C(=O)c2ccccc2O)C(=O)/C1=C/c1cccc(O)c1 | Not reached | 
44 | > 144 | 288 | 167 | COc1ccc(C2C(Cl)C(=O)N2NC(=O)c2ccccc2O)cc1 (stereo not drawn) |  | 
45 | 0.098 | 1.4 | 2.6 | CC1=NN(C(=O)c2ccccc2O)C(=O)/C1=C/c1cccc([N+](=O)[O-])c1 | Not reached | 
